Experiments:
Mus musculus [1] = assay: Percentage protection against NMDA-induced lethality in mice by the compound at 40 mg/Kg administered ip 60 mins before iv administration of NMDA in the lethal dose of 90 mg/Kg.; assay type: functional
Summary of the method: (§1)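 Male ddY mice (20-28 g), groups of 10, given test compound in saline by intraperitoneal injection. 60 min later they were challenged with a lethal intravenous dose of NMDA (90 mg/kg) in saline. The read-out is protection from NMDA-induced death.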

Mus musculus [2] = assay: Percentage protection against NMDA-induced lethality in mice by the compound at 20 mg/Kg administered ip 60 mins before iv administration of NMDA in the lethal dose of 90 mg/Kg.; assay type: functional; summary of the method: as §1
Glutamate NMDA receptor = assay: Inhibition of [3H]MK-801 binding to NMDA receptor of rat cerebral cortical synaptic membrane

Compound | IC50 (Glutamate NMDA receptor) [µM] | Protection (Mus musculus [1]) [%] | Protection (Mus musculus [2]) [%]
CCN(CC)C(=O)[C@@]1(c2ccccc2)C[C@H]1CN(C)C | 88 | 40 | 10
CCN(CC)C(=O)[C@@]1(c2ccccc2)C[C@H]1CCN | 10 | 20 | 30
CCN(CC)C(=O)[C@@]1(c2ccccc2)C[C@H]1Cn1ccnc1C | > 100 | – | –
CCN(CC)C(=O)[C@@]1(c2ccccc2)C[C@H]1CNC | 13 | 30 | 20
CCN(CC)C(=O)[C@@]1(c2ccccc2)C[C@H]1CN [LEVOMILNACIPRAN] | 6.3 | 100 | 60

Further lines, with some results ahead:

IC50 (Glutamate NMDA receptor) [µM] | Compound | Protection (Mus musculus [1]) [%] | Protection (Mus musculus [2]) [%]
> 100 | CCN(CC)C(=O)[C@@]1(c2ccccc2)C[C@H]1CN=[N+]=[N-] | – | –
> 100 | CCN(CC)C(=O)[C@@]1(c2ccccc2)C[C@H]1C=O | – | –
> 100 | CCOC(=O)[C@@]1(c2ccccc2)C[C@H]1CN | – | –
> 100 | CCN(CC)C(=O)[C@@]1(c2ccccc2)C[C@H]1CO | – | –
> 100 | NC[C@@H]1C[C@@]1(C(=O)O)c1ccccc1 | – | –
